Reference: ChEMBL document CHEMBL3046880, “Syntheses and herbicidal activities of novel triazolinone derivatives” (J Agric Food Chem, 2008)

Tests used:
[1] = Phytotoxicity against Glycine max (soybean) plant assessed as growth inhibition at 75 g of active ingredient/ha administered using post-emergence treatment measured 30 days post treatment protocol under greenhouse conditions; format: organism-based; settings: in vivo, read-out: GI
Method in brief: (§1)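 Compounds were formulated as 100 g/L emulsified concentrates in DMF with TW-80 as emulsifier, then diluted with water to the required concentration. They were applied postemergence to pot-grown plants in a greenhouse. The soil was clay, pH 6.5, with 1.6% organic matter, 37.3% clay particles and CEC 12.1 mol/kg. Sulfentrazone served as the reference control.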

[2] = Phytotoxicity against Gossypium hirsutum (cotton) plant assessed as growth inhibition at 75 g of active ingredient/ha administered using post-emergence treatment measured 30 days post treatment protocol under greenhouse conditions; format: organism-based; settings: in vivo, read-out: GI; method in brief: as §1
Portulaca oleracea [3] = test: Herbicidal activity against Portulaca oleracea assessed as growth inhibition at 150 g of active ingredient/ha administered using post-emergence treatment measured 15 days post treatment protocol under greenhouse conditions; format: functional
Method in brief: (§2)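 Test agents were formulated as 100 g/L emulsified concentrates (DMF solvent, TW-80 emulsifier), diluted with water and sprayed postemergence on pot-grown weeds. Seeds were sown 1-3 cm deep in clay soil (pH 6.5, 1.6% organic matter, 37.3% clay, CEC […]) and grown at 15–30 °C in a greenhouse. Dicots were treated at the two-leaf stage. Untreated and DMF-treated plants served as controls. Activity was scored visually 15 days after treatment.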

Eclipta prostrata = test: Herbicidal activity against Eclipta prostrata assessed as growth inhibition at 37.5 g of active ingredient/ha administered using post-emergence treatment measured 15 days post treatment protocol under greenhouse conditions; format: functional; method in brief: as §2
Brassica napus [4] = test: Phytotoxicity against Brassica napus (oilseed rape) assessed as growth inhibition at 450 g of active ingredient/ha administered using post-emergence treatment measured 30 days post treatment protocol under greenhouse conditions; format: organism-based; settings: in vivo, other, 720 h; method in brief: as §1
Cerastium arvense [5] = test: Herbicidal activity against Cerastium arvense assessed as growth inhibition at 75 g of active ingredient/ha administered using post-emergence treatment measured 15 days post treatment protocol under greenhouse conditions; format: functional; method in brief: as §2
Portulaca oleracea [6] = test: Herbicidal activity against Portulaca oleracea assessed as growth inhibition at 37.5 g of active ingredient/ha administered using post-emergence treatment measured 15 days post treatment protocol under greenhouse conditions; format: functional; method in brief: as §2
Echinochloa crus-galli [7] = test: Herbicidal activity against Echinochloa crus-galli (barnyard grass) assessed as growth inhibition at 150 g of active ingredient/ha administered using post-emergence treatment measured 15 days post treatment protocol under greenhouse conditions; format: functional; method in brief: as §2
Gossypium hirsutum = test: Phytotoxicity against Gossypium hirsutum (cotton) plant assessed as growth inhibition at 300 g of active ingredient/ha administered using post-emergence treatment measured 30 days post treatment protocol under greenhouse conditions; format: organism-based; settings: in vivo, other, 720 h; method in brief: as §1
Glycine max = test: Phytotoxicity against Glycine max (soybean) plant assessed as growth inhibition at 450 g of active ingredient/ha administered using post-emergence treatment measured 30 days post treatment protocol under greenhouse conditions; format: organism-based; settings: in vivo, other, 720 h; method in brief: as §1
Cerastium arvense [8] = test: Herbicidal activity against Cerastium arvense assessed as growth inhibition at 150 g of active ingredient/ha administered using post-emergence treatment measured 15 days post treatment protocol under greenhouse conditions; format: functional; method in brief: as §2
Zea mays [9] = test: Phytotoxicity against Zea mays (maize) plant assessed as growth inhibition at 150 g of active ingredient/ha administered using post-emergence treatment measured 30 days post treatment protocol under greenhouse conditions; format: organism-based; settings: in vivo, other, 720 h; method in brief: as §1
Cerastium arvense [10] = test: Herbicidal activity against Cerastium arvense assessed as growth inhibition at 37.5 g of active ingredient/ha administered using post-emergence treatment measured 15 days post treatment protocol under greenhouse conditions; format: functional; method in brief: as §2
[11] = Phytotoxicity against Oryza sativa (rice) plant assessed as growth inhibition at 450 g of active ingredient/ha administered using post-emergence treatment measured 30 days post treatment protocol under greenhouse conditions; format: organism-based; settings: in vivo, read-out: GI; method in brief: as §1
Triticum aestivum [12] = test: Phytotoxicity against Triticum aestivum (wheat) plant assessed as growth inhibition at 300 g of active ingredient/ha administered using post-emergence treatment measured 30 days post treatment protocol under greenhouse conditions; format: organism-based; settings: in vivo, other, 720 h; method in brief: as §1
Senna tora [13] = test: Herbicidal activity against Senna tora assessed as growth inhibition at 75 g of active ingredient/ha administered using post-emergence treatment measured 15 days post treatment protocol under greenhouse conditions; format: functional; method in brief: as §2
Zea mays [14] = test: Phytotoxicity against Zea mays (maize) plant assessed as growth inhibition at 450 g of active ingredient/ha administered using post-emergence treatment measured 30 days post treatment protocol under greenhouse conditions; format: organism-based; settings: in vivo, other, 720 h; method in brief: as §1
Brassica juncea = test: Herbicidal activity against Brassica juncea assessed as growth inhibition at 37.5 g of active ingredient/ha administered using post-emergence treatment measured 15 days post treatment protocol under greenhouse conditions; format: functional; method in brief: as §2
Brassica napus [15] = test: Phytotoxicity against Brassica napus (oilseed rape) assessed as growth inhibition at 300 g of active ingredient/ha administered using post-emergence treatment measured 30 days post treatment protocol under greenhouse conditions; format: organism-based; settings: in vivo, other, 720 h; method in brief: as §1
[16] = Phytotoxicity against Zea mays (maize) plant assessed as growth inhibition at 75 g of active ingredient/ha administered using post-emergence treatment measured 30 days post treatment protocol under greenhouse conditions; format: organism-based; settings: in vivo, read-out: GI; method in brief: as §1
Setaria viridis = test: Herbicidal activity against Setaria viridis (green foxtail) assessed as growth inhibition at 37.5 g of active ingredient/ha administered using post-emergence treatment measured 15 days post treatment protocol under greenhouse conditions; format: functional; method in brief: as §2
Digitaria sanguinalis [17] = test: Herbicidal activity against Digitaria sanguinalis (hairy crabgrass) assessed as growth inhibition at 37.5 g of active ingredient/ha administered using post-emergence treatment measured 15 days post treatment protocol under greenhouse conditions; format: functional; method in brief: as §2
Zea mays [18] = test: Phytotoxicity against Zea mays (maize) plant assessed as growth inhibition at 300 g of active ingredient/ha administered using post-emergence treatment measured 30 days post treatment protocol under greenhouse conditions; format: organism-based; settings: in vivo, other, 720 h; method in brief: as §1
Triticum aestivum [19] = test: Phytotoxicity against Triticum aestivum (wheat) plant assessed as growth inhibition at 450 g of active ingredient/ha administered using post-emergence treatment measured 30 days post treatment protocol under greenhouse conditions; format: organism-based; settings: in vivo, other, 720 h; method in brief: as §1
[20] = Phytotoxicity against Oryza sativa (rice) plant assessed as growth inhibition at 75 g of active ingredient/ha administered using post-emergence treatment measured 30 days post treatment protocol under greenhouse conditions; format: organism-based; settings: in vivo, read-out: GI; method in brief: as §1
Echinochloa crus-galli [21] = test: Herbicidal activity against Echinochloa crus-galli (barnyard grass) assessed as growth inhibition at 37.5 g of active ingredient/ha administered using post-emergence treatment measured 15 days post treatment protocol under greenhouse conditions; format: functional; method in brief: as §2
[22] = Phytotoxicity against Triticum aestivum (wheat) plant assessed as growth inhibition at 75 g of active ingredient/ha administered using post-emergence treatment measured 30 days post treatment protocol under greenhouse conditions; format: organism-based; settings: in vivo, read-out: GI; method in brief: as §1
Digitaria sanguinalis [23] = test: Herbicidal activity against Digitaria sanguinalis (hairy crabgrass) assessed as growth inhibition at 75 g of active ingredient/ha administered using post-emergence treatment measured 15 days post treatment protocol under greenhouse conditions; format: functional; method in brief: as §2
Triticum aestivum [24] = test: Phytotoxicity against Triticum aestivum (wheat) plant assessed as growth inhibition at 150 g of active ingredient/ha administered using post-emergence treatment measured 30 days post treatment protocol under greenhouse conditions; format: organism-based; settings: in vivo, other, 720 h; method in brief: as §1
Senna tora [25] = test: Herbicidal activity against Senna tora assessed as growth inhibition at 37.5 g of active ingredient/ha administered using post-emergence treatment measured 15 days post treatment protocol under greenhouse conditions; format: functional; method in brief: as §2
Amaranthus retroflexus = test: Herbicidal activity against Amaranthus retroflexus assessed as growth inhibition at 150 g of active ingredient/ha administered using post-emergence treatment measured 15 days post treatment protocol under greenhouse conditions; format: functional; method in brief: as §2

In the case of `CCS(=O)(=O)Nc1cc(-n2nc(C)n(Cc3ccccc3/C(=N\OC)C(=O)OC)c2=O)c(F)cc1Cl`, the inhibition at 720 h [1] was 60%, the inhibition at 720 h [2] was 60% and the “growth inhibition (GI)” value (Portulaca oleracea [3]) was 100%. The “growth inhibition (GI)” value (Eclipta prostrata) was over 80%, the Activity (Brassica napus [4]) was “Toxic” and the “growth inhibition (GI)” value (Cerastium arvense [5]) was 100%. For the same molecule, the “growth inhibition (GI)” value (Portulaca oleracea [6]) was 100%, the “growth inhibition (GI)” value (Echinochloa crus-galli [7]) was 50% and the Activity (Gossypium hirsutum) was “Toxic”. The Activity (Glycine max) was “Toxic”, the “growth inhibition (GI)” value (Cerastium arvense [8]) was 100% and the Activity (Zea mays [9]) was “Toxic”. For the same molecule, the “growth inhibition (GI)” value (Cerastium arvense [10]) was over 80%, the inhibition at 720 h [11] was 10% and the Activity (Triticum aestivum [12]) was “Toxic”. For the same molecule, the “growth inhibition (GI)” value (Senna tora [13]) was over 80%, the Activity (Zea mays [14]) was “Toxic” and the “growth inhibition (GI)” value (Brassica juncea) was over 80%. For the same molecule, the Activity (Brassica napus [15]) was “Toxic”, the inhibition at 720 h [16] was 40% and the “growth inhibition (GI)” value (Setaria viridis) was under 50%. The “growth inhibition (GI)” value (Digitaria sanguinalis [17]) was 50%, the Activity (Zea mays [18]) was “Toxic” and the Activity (Triticum aestivum [19]) was “Toxic”. For the same molecule, the inhibition at 720 h [20] was 0%, the “growth inhibition (GI)” value (Echinochloa crus-galli [21]) was under 50% and the inhibition at 720 h [22] was 40%. The “growth inhibition (GI)” value (Digitaria sanguinalis [23]) was 50%, the Activity (Triticum aestivum [24]) was “Toxic” and the “growth inhibition (GI)” value (Senna tora [25]) was 50%. The “growth inhibition (GI)” value (Amaranthus retroflexus) was 100%.
